Test results published in ChEMBL document CHEMBL1156919, “Synthesis and induction of apoptosis signaling pathway of ent-kaurane derivatives” (Bioorg Med Chem, 2010).
Activity calls are given as the source filed them. The rule behind the calls is not given here.

Experiments:
[1] = tested on: RAW264.7; assay: Cytotoxicity against mouse RAW264.7 cells assessed as reduction in cell viability after 24 hrs by MTT assay; assay type: functional, cell-based; settings: RAW264.7, 24 h
Summary of the method: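 RAW 264.7 mouse macrophage line kept in RPMI 1640 with 10% FBS, L-glutamine and antibiotics. Treated with 1–100 μM for 24 h, then MTT at 37 °C for 4 h. Formazan taken up in DMSO and read at 540 nm. Triplicate, at least three independent experiments. IC50 is the concentration giving 50% loss of viability relative to untreated cells.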

[2] = tested on: RAW264.7; assay: Induction of apoptosis in mouse RAW264.7 cells at 5 uM in presence of 40 uM caspase inhibitor z-VAD after 24 hrs by flow cytometry; assay type: functional, cell-based
Summary of the method: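 RAW 264.7 cells given 5 μM for 24 h, with or without 40 μM z-VAD. Stained with 0.005% (w/v) PI and analysed by flow cytometry. Apoptotic percentage taken from a forward scatter versus PI fluorescence dot plot. Three independent experiments in triplicate, means ± SD.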

[3] = tested on: RAW264.7; assay: Decrease in Bcl-xl protein expression in mouse RAW264.7 cells at 5 uM by Western blot; assay type: functional, cell-based
Summary of the method: (§1)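 RAW 264.7 cells incubated with 5 μM and sampled at several time points. Cytosolic extracts run on SDS–PAGE (10–15% gels) and blotted to PVDF. Probed for p53, Bax, Bcl-2, Bcl-xl, XIAP, IAP-1 and IAP-2, then HRP secondary and chemiluminescence. β-actin served as loading control. Protein measured by Bio-Rad assay.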

[4] = tested on: RAW264.7; assay: Decrease in Bcl-2 protein expression in mouse RAW264.7 cells at 5 uM by Western blot; assay type: functional, cell-based; summary of the method: as §1
[5] = tested on: RAW264.7; assay: Induction of apoptosis in mouse RAW264.7 cells assessed as caspase 9 activation at 5 uM in presence of 40 uM caspase inhibitor z-VAD after 24 hrs by fluorimetric assay; assay type: functional, cell-based
Summary of the method: (§2)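 RAW cells treated with 5 μM for 24 h, with or without 40 μM z-VAD. Caspase activity read fluorimetrically in cytosolic extracts. Substrates: Ac-DEVD-AMC for caspase-3, Ac-IETD-AFC for caspase-8, Ac-LEHD-AFC for caspase-9. Means ± SD of three independent experiments run in triplicate.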

[6] = Toxicity in thioglycolate-induced mouse peritoneal macrophages assessed as reduction in cell viability after 24 hrs by MTT assay; assay type: cell-based; settings: peritoneal macrophage cell
Summary of the method: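 Primary peritoneal macrophages from thioglycolate-injected mice exposed to a range of concentrations for 24 h. Viability read by MTT at 37 °C for 4 h, formazan dissolved in DMSO, absorbance at 540 nm. Three independent experiments in duplicate, means ± SD.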

[7] = tested on: RAW264.7; assay: Induction of apoptosis in mouse RAW264.7 cells assessed as caspase 3 activation at 5 uM in presence of 40 uM caspase inhibitor z-VAD after 24 hrs by fluorimetric assay; assay type: functional, cell-based; summary of the method: as §2
[8] = tested on: RAW264.7; assay: Increase in Bax protein expression in mouse RAW264.7 cells at 5 uM by Western blot; assay type: functional, cell-based; summary of the method: as §1
[9] = Toxicity in thioglycolate-induced mouse peritoneal macrophages assessed as induction of apoptosis after 24 hrs by flow cytometry; assay type: cell-based; settings: peritoneal macrophage cell
Summary of the method: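 Peritoneal macrophages collected from thioglycolate-injected mice and treated across a concentration range for 24 h. Stained with PI and analysed by flow cytometry for apoptotic percentage. Means ± SD of three independent experiments done in duplicate.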

[10] = tested on: RAW264.7; assay: Increase in p53 protein expression in mouse RAW264.7 cells at 5 uM by Western blot; assay type: functional, cell-based; summary of the method: as §1
[11] = tested on: RAW264.7; assay: Induction of apoptosis in mouse RAW264.7 cells assessed as caspase 3 activation at 5 uM after 24 hrs by fluorimetry; assay type: functional, cell-based; summary of the method: as §2
[12] = tested on: RAW264.7; assay: Induction of apoptosis in mouse RAW264.7 cells assessed as caspase 8 activation at 5 uM in presence of 40 uM caspase inhibitor z-VAD after 24 hrs by fluorimetric assay; assay type: functional, cell-based; summary of the method: as §2
[13] = tested on: RAW264.7; assay: Induction of apoptosis in mouse RAW264.7 cells at 1 to 25 uM after 24 hrs by flow cytometry; assay type: functional, cell-based
Summary of the method: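 RAW 264.7 cells exposed to 1–25 μM for 24 h. Stained with 0.005% (w/v) propidium iodide and analysed at once by flow cytometry. Apoptotic and necrotic fractions taken from a forward scatter versus PI fluorescence dot plot. Means ± SD of three independent experiments in triplicate.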

[14] = tested on: RAW264.7; assay: Decrease in IAP protein expression in mouse RAW264.7 cells at 5 uM by Western blot; assay type: functional, cell-based; summary of the method: as §1
[15] = tested on: HepG2; assay: Cytotoxicity against human HepG2 cells assessed as reduction in cell viability after 24 hrs by MTT assay; assay type: functional, cell-based; settings: HepG2, 24 h
Summary of the method: (§3)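 Cancer cells kept in DMEM with 10% FBS, L-glutamine and antibiotics. Exposed to 1–100 μM for 24 h, then MTT at 37 °C for 4 h. Formazan dissolved in DMSO and read at 540 nm. Triplicate wells, at least three independent experiments. Viability reduction expressed against untreated cultures. IC50 is the concentration giving 50% loss of viability.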

[16] = tested on: HT-29; assay: Cytotoxicity against human HT-29 cells assessed as reduction in cell viability after 24 hrs by MTT assay; assay type: functional, cell-based; settings: HT-29, 24 h; summary of the method: as §3
[17] = tested on: HeLa; assay: Cytotoxicity against human HeLa cells assessed as reduction in cell viability after 24 hrs by MTT assay; assay type: functional, cell-based; summary of the method: as §3
[18] = tested on: RAW264.7; assay: Induction of apoptosis in mouse RAW264.7 cells assessed as caspase 9 activation at 5 uM after 24 hrs by fluorimetry; assay type: functional, cell-based; summary of the method: as §2
[19] = tested on: RAW264.7; assay: Induction of apoptosis in mouse RAW264.7 cells assessed as caspase 8 activation at 5 uM after 24 hrs by fluorimetry; assay type: functional, cell-based; summary of the method: as §2

COC(=O)[C@]1(C)CCC[C@@]2(C)[C@@H]3CC[C@@H]4C[C@]3(C=C4C)CC[C@@H]21
IC50 [1]: 100 µM

C=C1C[C@@]23CC[C@@H]4[C@](C)(C(=O)O)CCC[C@@]4(C)C2=CC[C@@H]1C3 [GRANDIFLORENIC ACID]
IC50 [1]: 15 µM

COC(=O)[C@]1(C)CCC[C@@]2(C)[C@@H]3CC[C@@H]4C[C@@]3(CC[C@@H]21)C[C@@]4(C)OC
IC50 [1]: > 100 µM

COC(=O)[C@]1(C)CCC[C@@]2(C)[C@@H]3CC[C@@H]4C[C@@]3(CC[C@@H]21)C[C@H]4C=O
IC50 [1]: > 100 µM

COC(=O)[C@]1(C)CCC[C@@]2(C)[C@@H]3CC[C@@H]4C[C@]3(C=C4C=O)CC[C@@H]21
IC50 [1]: 25 µM

COC(=O)[C@]1(C)CCC[C@@]2(C)[C@@H]3CC[C@@H]4C[C@@]3(CC[C@@H]21)C[C@H]4/C=N/O
IC50 [1]: 35 µM

COC(=O)[C@]1(C)CCC[C@@]2(C)[C@@H]3CC[C@@H]4C[C@@]3(CC[C@@H]21)C[C@]4(O)CO
IC50 [1]: 10 µM

COC(=O)[C@]1(C)CCCC2(C)[C@@H]3CC[C@@H]4C[C@@]3(CC[C@@H]21)C[C@]41CO1 (stereo not given in full)
IC50 [1]: > 100 µM

COC(=O)[C@]1(C)CCC[C@@]2(C)[C@@H]3CC[C@@H]4C[C@@]3(CC[C@@H]21)C(=O)[C@H]4CCc1ccccc1
IC50 [1]: > 100 µM

C=C1C[C@@]23CC[C@@H]4[C@](C)(C(=O)OC)CCC[C@@]4(C)C2=CC[C@@H]1C3 [GRANDIFLORENIC ACID METHYL ESTER]
IC50 [1]: 35 µM

C=C1C[C@@]23CC[C@@H]4[C@](C)(CO)CCC[C@@]4(C)C2=CC[C@@H]1C3
IC50 [1]: 35 µM

COC(=O)[C@]1(C)CCC[C@@]2(C)[C@@H]3CC[C@@H]4C[C@@]3(CC[C@@H]21)C[C@H]4C [DIHYDRO KAURENOIC ACID METHYL ESTER]
IC50 [1]: 75 µM

COC(=O)[C@]1(C)CCC[C@@]2(C)[C@@H]3CC[C@@H]4C[C@@]3(CC[C@@H]21)C[C@@]4(C)Cl
IC50 [1]: > 100 µM

C=C1C(=O)[C@@]23CC[C@H]4[C@@](C)(CCC[C@@]4(C)C(=O)O)[C@@H]2CC[C@@H]1C3
IC50 [1]: 35 µM

C=C1C[C@@]23CC[C@@H]4[C@](C)(C(=O)OCc5ccccc5)CCC[C@@]4(C)C2=CC[C@@H]1C3 [GRANDIFLORENIC ACID BENZYL ESTER]
IC50 [1]: 65 µM

COC(=O)[C@]1(C)CCC[C@@]2(C)C3=CC[C@@H]4C[C@]3(C=C4C=O)CC[C@H]12
Activity [2]: inactive | Activity [3]: Active | Activity [4]: Active | Activity [5]: inactive | Activity [6]: Toxic | Activity [7]: inactive | Activity [8]: Active | Activity [9]: Toxic | Activity [10]: Active | Activity [11]: Active | Activity [12]: inactive | Activity [13]: Active | Activity [14]: Active | IC50 [15]: 25 µM | IC50 [16]: 40 µM | IC50 [17]: 10 µM | IC50 [1]: 5 µM | Activity [18]: Active

C=C1C[C@@]23CC[C@@H]4[C@](C)(CO)CCC[C@@]4(C)[C@@H]2CC[C@@H]1C3
IC50 [1]: > 100 µM

C=C1[C@@H]2CC[C@H]3[C@]4(C)CCC[C@@](C)(C(=O)O)[C@H]4CC[C@]3(C2)[C@H]1OC(C)=O
IC50 [1]: 25 µM

C=C1C(=O)[C@@]23CC[C@@H]4[C@](C)(C(=O)OC)CCC[C@@]4(C)C2=CC[C@@H]1C3
Activity [2]: inactive | Activity [3]: Active | Activity [4]: Active | Activity [5]: inactive | Activity [19]: Active | Activity [6]: Non-toxic | Activity [7]: inactive | Activity [8]: Active | Activity [9]: Non-toxic | Activity [10]: Active | Activity [11]: Active | Activity [12]: inactive | Activity [13]: Active | Activity [14]: Active | IC50 [15]: > 100 µM | IC50 [16]: 25 µM | IC50 [17]: 25 µM | IC50 [1]: 5 µM | Activity [18]: Active

C=C1[C@@H]2CC=C3[C@@](CC[C@@H]4[C@](C)(C(=O)OC)CCC[C@@]34C)(C2)[C@H]1OC(C)=O
IC50 [1]: 35 µM

COC(=O)[C@]1(C)CCC[C@@]2(C)C3=CC[C@@H]4C[C@@]3(CC[C@H]12)C[C@]4(O)CO
IC50 [1]: 25 µM

C=C1[C@H]2CC3=C([C@H](C2)[C@@H]1O)[C@]1(C)CCC[C@@](C)(C(=O)OC)[C@H]1CC3
Activity [2]: inactive | Activity [3]: Active | Activity [4]: Active | Activity [5]: inactive | Activity [19]: Active | Activity [6]: Non-toxic | Activity [7]: inactive | Activity [8]: Active | Activity [9]: Non-toxic | Activity [10]: Active | Activity [11]: Active | Activity [12]: inactive | Activity [13]: Active | Activity [14]: Active | IC50 [15]: > 100 µM | IC50 [16]: > 100 µM | IC50 [17]: > 100 µM | IC50 [1]: 5 µM | Activity [18]: Active

C=C1[C@@H]2CC[C@H]3[C@]4(C)CCC[C@@](C)(C(=O)OC)[C@H]4CC[C@]3(C2)[C@H]1OC(C)=O
IC50 [1]: 25 µM

C=C1C[C@@]23CC[C@H]4[C@@](C)(CCC[C@@]4(C)C(=O)O)[C@@H]2CC[C@@H]1C3 [KAURENOIC ACID]
IC50 [1]: > 100 µM

C=C1[C@@H]2CC[C@H]3[C@]4(C)CCC[C@@](C)(C(=O)O)[C@H]4CC[C@]3(C2)[C@H]1O
IC50 [1]: > 100 µM

C=C1C[C@@]23CC[C@H]4[C@@](C)(CCC[C@@]4(C)C(=O)OCc4ccccc4)[C@@H]2CC[C@@H]1C3 [KAURENOIC ACID BENZYL ESTER]
IC50 [1]: 25 µM

COC(=O)[C@]1(C)CCC[C@@]2(C)[C@@H]3CC[C@@H]4C[C@@]3(CC[C@@H]21)C[C@@]4(C)O
IC50 [1]: 25 µM

COC(=O)[C@]1(C)CCC[C@@]2(C)[C@@H]3CC[C@@H]4C[C@@]3(CC[C@@H]21)C(=O)C41CCN=N1 (stereo not given in full)
IC50 [1]: 100 µM

C=C1[C@@H]2CC[C@H]3[C@]4(C)CCC[C@@](C)(C(=O)OC)[C@H]4CC[C@]3(C2)[C@H]1O
IC50 [1]: > 100 µM

C=C1[C@@H]2CC=C3[C@@](CC[C@@H]4[C@](C)(C(=O)OC)CCC[C@@]34C)(C2)[C@H]1O
IC50 [1]: > 100 µM

C=C1C[C@@]23CC[C@H]4[C@@](C)(CCC[C@@]4(C)C(=O)OC)[C@@H]2CC[C@@H]1C3 [KAURENOIC ACID METHYL ESTER]
IC50 [1]: 75 µM

COC(=O)[C@]1(C)CCCC2(C)[C@@H]3CC[C@@H]4C[C@@]3(CC[C@@H]21)C[C@@]41CO1 (stereo not given in full)
IC50 [1]: > 100 µM
